{"source": "ChEMBL document CHEMBL4346700", "about": "“Structure-based modification of carbonyl-diphenylpyrimidines (Car-DPPYs) as a novel focal adhesion kinase (FAK) inhibitor against various stubborn cancer cells” (Eur J Med Chem, 2019)", "key": {"NCI/ADR-RES": {"system": "NCI/ADR-RES", "test": "Antiproliferative activity against human MCF7/ADR cells assessed as reduction in cell growth incubated for 72 hrs by MTT assay"}, "[1]": {"test": "Cytotoxicity against human HPDEC cells assessed as reduction in cell growth incubated for 72 hrs by MTT assay"}, "PANC-1": {"system": "PANC-1", "test": "Antiproliferative activity against human PANC1 cells assessed as reduction in cell growth incubated for 72 hrs by MTT assay", "conditions": "PANC-1, 72 h"}, "NCI-H1975": {"system": "NCI-H1975", "test": "Antiproliferative activity against human NCI-H1975 cells assessed as reduction in cell growth incubated for 72 hrs by MTT assay", "conditions": "NCI-H1975, 72 h"}, "BXPC-3": {"system": "BXPC-3", "test": "Antiproliferative activity against human BxPC3 cells assessed as reduction in cell growth incubated for 72 hrs by MTT assay", "conditions": "BXPC-3, 72 h"}, "[2]": {"molecular_target": "Focal adhesion kinase 1 (Homo sapiens) (UniProt Q05397)", "sequence (Q05397 2-1052 limits assumed)": "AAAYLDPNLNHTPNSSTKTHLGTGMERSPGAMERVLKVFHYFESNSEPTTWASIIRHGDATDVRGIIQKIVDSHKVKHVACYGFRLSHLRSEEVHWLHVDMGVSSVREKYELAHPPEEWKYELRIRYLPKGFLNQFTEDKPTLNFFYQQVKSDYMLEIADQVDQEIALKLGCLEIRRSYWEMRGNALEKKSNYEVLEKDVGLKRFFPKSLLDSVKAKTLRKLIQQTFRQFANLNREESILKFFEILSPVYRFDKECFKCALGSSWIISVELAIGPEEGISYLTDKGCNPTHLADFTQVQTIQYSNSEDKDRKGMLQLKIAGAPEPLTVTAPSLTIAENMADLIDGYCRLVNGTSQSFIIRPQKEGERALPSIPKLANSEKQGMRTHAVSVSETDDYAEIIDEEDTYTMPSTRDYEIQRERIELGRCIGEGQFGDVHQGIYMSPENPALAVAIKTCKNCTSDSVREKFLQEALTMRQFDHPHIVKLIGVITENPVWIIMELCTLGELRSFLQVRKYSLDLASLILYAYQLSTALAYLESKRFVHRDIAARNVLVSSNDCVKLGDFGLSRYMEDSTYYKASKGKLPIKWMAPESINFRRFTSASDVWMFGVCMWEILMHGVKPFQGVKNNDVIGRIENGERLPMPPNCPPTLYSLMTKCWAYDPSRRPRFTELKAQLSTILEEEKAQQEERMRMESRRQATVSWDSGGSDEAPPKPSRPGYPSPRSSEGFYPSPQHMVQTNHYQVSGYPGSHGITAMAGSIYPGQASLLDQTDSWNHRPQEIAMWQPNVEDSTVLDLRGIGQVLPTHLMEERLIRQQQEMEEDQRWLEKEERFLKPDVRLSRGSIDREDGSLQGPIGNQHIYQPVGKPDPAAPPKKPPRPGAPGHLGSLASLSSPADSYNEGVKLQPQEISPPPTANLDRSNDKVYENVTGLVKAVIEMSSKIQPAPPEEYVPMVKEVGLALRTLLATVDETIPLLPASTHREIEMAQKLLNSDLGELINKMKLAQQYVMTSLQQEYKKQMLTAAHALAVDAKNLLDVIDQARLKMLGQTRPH", "test": "Inhibition of FAK in human AsPC1 cells assessed as reduction in autophosphorylation at 100 nM incubated for 72 hrs by immunoblotting analysis", "type": "cell-based", "summary_of_the_method": "(§1)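 AsPC-1 cells were treated at 10–100 nM for 72 h and lysed. Lysates were cleared at 14,000 g for 15 min at 4 °C, and 50 µg protein was run on 8–12% SDS-PAGE and transferred to PVDF. Membranes were blocked 2 h in 5% skim milk, probed overnight at 4 °C with primary antibodies (FAK, p-FAK, MEK1, p-MEK1, ERK1/2, p-ERK1/2, β-actin) and detected by ECL.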"}, "ASPC1 [3]": {"system": "ASPC1", "test": "Effect on total MEK protein level in human AsPC1 cells at 10 to 100 nM incubated for 72 hrs by immunoblotting analysis", "type": "cell-based", "conditions": "aspc1, 72 h, 0.1 µM", "summary_of_the_method": "as §1"}, "ASPC1 [4]": {"system": "ASPC1", "test": "Induction of apoptosis in human AsPC1 cells assessed as membrane blebbing incubated for 72 hrs by acridine orange/ethidium bromide dye based fluorescent inverted microscopy", "type": "functional, cell-based", "summary_of_the_method": "(§2)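 AsPC-1 cells (about 2×10⁵ per well) were incubated 12 h, then treated with inhibitor at 150–600 nM for 72 h. Cells were washed twice with PBS and stained with AO/EB (1.0 µg/mL each in PBS). Apoptotic, necrotic and live cells were scored and counted under a fluorescent inverted microscope at 100×.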"}, "ASPC1 [5]": {"system": "ASPC1", "test": "Antitumor activity against human AsPC1 cells xenografted in BALB/cJNju-Foxn1nu/Nju mouse assessed as inhibition of tumor growth at 60 mg/kg, po for 7 days", "type": "functional", "conditions": "168 h, read-out: TGI", "summary_of_the_method": "(§3)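 Nude mice were injected subcutaneously in the right axilla with 3×10⁶ AsPC-1 cells in 0.1 mL PBS. Three days later they were randomized into three groups and given compound orally once daily for 7 days, with controls receiving oral 25% PEG-400. Tumor volume was calculated as A×B²/2, and tumor weight was recorded; n = 3.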"}, "ASPC1 [6]": {"system": "ASPC1", "test": "Effect on total ERK protein level in human AsPC1 cells at 10 to 100 nM incubated for 72 hrs by immunoblotting analysis", "type": "cell-based", "conditions": "aspc1, 72 h, 0.1 µM", "summary_of_the_method": "as §1"}, "ASPC1 [7]": {"system": "ASPC1", "conditions": "Homo sapiens, 125 to 1000 nM"}, "ASPC1 [8]": {"system": "ASPC1", "test": "Induction of apoptosis in human AsPC1 cells assessed as apoptotic bodies incubated for 72 hrs by acridine orange/ethidium bromide dye based fluorescent inverted microscopy", "type": "functional, cell-based", "summary_of_the_method": "as §2"}, "L02": {"system": "L02", "test": "Cytotoxicity against human L02 cells assessed as reduction in cell growth incubated for 72 hrs by MTT assay", "conditions": "L02, 72 h"}, "ASPC1 [9]": {"system": "ASPC1", "test": "Antiproliferative activity against human AsPC1 cells assessed as reduction in cell growth incubated for 72 hrs by MTT assay", "conditions": "ASPC1, 72 h"}, "ASPC1 [10]": {"system": "ASPC1", "test": "Antitumor activity against human AsPC1 cells xenografted in BALB/cJNju-Foxn1nu/Nju mouse assessed as inhibition of tumor growth at 30 mg/kg, po for 7 days", "type": "functional", "conditions": "168 h, read-out: TGI", "summary_of_the_method": "as §3"}, "ASPC1 [11]": {"system": "ASPC1", "test": "Induction of apoptosis in human AsPC1 cells assessed as nuclear fragmentation incubated for 72 hrs by acridine orange/ethidium bromide dye based fluorescent inverted microscopy", "type": "functional, cell-based", "summary_of_the_method": "as §2"}, "ASPC1 [12]": {"system": "ASPC1", "test": "Induction of apoptosis in human AsPC1 cells assessed as nuclear condensation incubated for 72 hrs by acridine orange/ethidium bromide dye based fluorescent inverted microscopy", "type": "functional, cell-based", "summary_of_the_method": "as §2"}}, "note": "pIC50: −log10 of the molar value. Calls of active or inactive are those of the source. No cut-off for these calls is given here.", "data": [{"smiles": "CNC(=O)c1ccccc1Nc1nc(Nc2ccc(N3CCOCC3)cc2OC)ncc1Cl", "values": [{"measurement": "pIC50", "setting": "NCI/ADR-RES", "result": "< 5.30"}, {"measurement": "pIC50", "setting": "[1]", "result": 4.94}, {"measurement": "pIC50", "setting": "PANC-1", "result": "< 5.00"}, {"measurement": "pIC50", "setting": "NCI-H1975", "result": "< 5.70"}, {"measurement": "pIC50", "setting": "BXPC-3", "result": "< 5.00"}, {"measurement": "inhibition", "setting": "[2]", "result": 100, "unit": "%"}]}, {"smiles": "CNC(=O)c1ccccc1Nc1nc(Nc2ccc(CC(=O)N3CCOCC3)cc2)ncc1Cl", "values": [{"measurement": "pIC50", "setting": "NCI/ADR-RES", "result": 6.23}, {"measurement": "pIC50", "setting": "[1]", "result": 5.18}, {"measurement": "Activity", "setting": "ASPC1 [3]", "result": "Non-Toxic"}, {"measurement": "Activity", "setting": "ASPC1 [4]", "result": "Active"}, {"measurement": "inhibition in vivo at 60 mg/kg", "setting": "ASPC1 [5]", "result": 67, "unit": "%"}, {"measurement": "Activity", "setting": "ASPC1 [6]", "result": "Non-Toxic"}, {"measurement": "inhibition", "setting": "ASPC1 [7]", "result": "Active"}, {"measurement": "pIC50", "setting": "PANC-1", "result": 5.39}, {"measurement": "Activity", "setting": "ASPC1 [8]", "result": "Active"}, {"measurement": "pIC50", "setting": "L02", "result": 5.43}, {"measurement": "pIC50", "setting": "ASPC1 [9]", "result": 6.98}, {"measurement": "inhibition in vivo at 30 mg/kg", "setting": "ASPC1 [10]", "result": 87, "unit": "%"}, {"measurement": "Activity", "setting": "ASPC1 [11]", "result": "Active"}, {"measurement": "pIC50", "setting": "NCI-H1975", "result": 5.93}, {"measurement": "Activity", "setting": "ASPC1 [12]", "result": "Active"}, {"measurement": "pIC50", "setting": "BXPC-3", "result": 7.05}]}, {"smiles": "CNC(=O)c1ccccc1Nc1nc(Nc2ccc(SCC(=O)N3CCOCC3)cc2)ncc1Cl", "values": [{"measurement": "pIC50", "setting": "NCI/ADR-RES", "result": 5.74}, {"measurement": "pIC50", "setting": "[1]", "result": 5.70}, {"measurement": "pIC50", "setting": "PANC-1", "result": 5.26}, {"measurement": "pIC50", "setting": "L02", "result": 5.36}, {"measurement": "pIC50", "setting": "ASPC1 [9]", "result": 5.91}, {"measurement": "pIC50", "setting": "NCI-H1975", "result": 6.38}, {"measurement": "pIC50", "setting": "BXPC-3", "result": 5.54}]}, {"smiles": "CCC(Oc1ccc(Nc2ncc(Cl)c(Nc3ccccc3C(=O)NC)n2)cc1)C(=O)N1CCOCC1", "note": "(configuration not stated)", "values": [{"measurement": "pIC50", "setting": "NCI/ADR-RES", "result": 5.68}, {"measurement": "pIC50", "setting": "[1]", "result": 5.66}, {"measurement": "pIC50", "setting": "PANC-1", "result": 6.12}, {"measurement": "pIC50", "setting": "L02", "result": 6.17}, {"measurement": "pIC50", "setting": "ASPC1 [9]", "result": 5.59}, {"measurement": "pIC50", "setting": "NCI-H1975", "result": 6.35}, {"measurement": "pIC50", "setting": "BXPC-3", "result": 5.06}]}, {"smiles": "O=C(NC1CC1)c1ccccc1Nc1nc(Nc2ccc(OCC(=O)N3CCOCC3)cc2)ncc1Cl", "values": [{"measurement": "pIC50", "setting": "NCI/ADR-RES", "result": "< 5.30"}, {"measurement": "pIC50", "setting": "[1]", "result": 4.78}, {"measurement": "pIC50", "setting": "PANC-1", "result": "< 5.00"}, {"measurement": "pIC50", "setting": "L02", "result": 6.04}, {"measurement": "pIC50", "setting": "ASPC1 [9]", "result": "< 5.00"}, {"measurement": "pIC50", "setting": "NCI-H1975", "result": 6.29}, {"measurement": "pIC50", "setting": "BXPC-3", "result": "< 5.00"}]}, {"smiles": "CNC(=O)c1ccccc1Nc1nc(Nc2ccc(OCC(=O)N3CCOCC3)cc2)ncc1Cl", "values": [{"measurement": "pIC50", "setting": "NCI/ADR-RES", "result": 5.53}, {"measurement": "pIC50", "setting": "[1]", "result": 5.32}, {"measurement": "pIC50", "setting": "PANC-1", "result": "< 5.00"}, {"measurement": "pIC50", "setting": "L02", "result": 6.23}, {"measurement": "pIC50", "setting": "ASPC1 [9]", "result": 5.76}, {"measurement": "pIC50", "setting": "NCI-H1975", "result": 6.80}, {"measurement": "pIC50", "setting": "BXPC-3", "result": 5.22}]}, {"smiles": "CNC(=O)c1ccccc1Nc1nc(Nc2ccc(OC(C)C(=O)N3CCOCC3)cc2)ncc1Cl", "note": "(configuration not stated)", "values": [{"measurement": "pIC50", "setting": "NCI/ADR-RES", "result": 5.84}, {"measurement": "pIC50", "setting": "[1]", "result": 5.98}, {"measurement": "pIC50", "setting": "PANC-1", "result": 5.81}, {"measurement": "pIC50", "setting": "L02", "result": 6.09}, {"measurement": "pIC50", "setting": "ASPC1 [9]", "result": 5.54}, {"measurement": "pIC50", "setting": "NCI-H1975", "result": 6.31}, {"measurement": "pIC50", "setting": "BXPC-3", "result": 5.27}]}]}
